Values after ≈ are worked out from the molar mass of the structure shown.
Experiments:
Assay type in all cases: functional
[1] = system: Mycobacterium tuberculosis; experiment: Antitubercular activity against Mycobacterium tuberculosis H37Rv after 5 days by microplate Alamar blue assay; details: 120 h
Outline: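 MIC read by resazurin (Alamar Blue) microplate assay after 5 days of incubation at 37 °C. Run in duplicate each time, repeated twice, and MIC confirmed in a BacT/ALERT MP mycobacterial detection system.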

MCF7 [2] = experiment: Growth inhibition of human MCF7 cells at 0.1 uM after 24 hrs by SRB assay; details: MCF7, 24 h, read-out: GI
Outline: (§1)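 Human breast cancer MCF-7 cells were exposed to each compound at four doses (1 × 10^-7, 10^-6, 10^-5 and 10^-4 M) and growth was read by sulforhodamine B assay. Values are % control growth, with negative numbers meaning cell kill. GI50 is the concentration giving 50% inhibition of cell growth. Positive controls were included, and each experiment was done three times.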

MCF7 [3] = experiment: Growth inhibition of human MCF7 cells at 100 uM after 24 hrs by SRB assay; details: MCF7, 24 h, read-out: GI; outline: as §1
MCF7 [4] = experiment: Growth inhibition of human MCF7 cells at 1 uM after 24 hrs by SRB assay; details: MCF7, 24 h, read-out: GI; outline: as §1
MCF7 [5] = experiment: Growth inhibition of human MCF7 cells after 24 hrs by SRB assay; details: MCF7, 24 h; outline: as §1
MCF7 [6] = experiment: Growth inhibition of human MCF7 cells at 10 uM after 24 hrs by SRB assay; details: MCF7, 24 h, read-out: GI; outline: as §1

| Structure (SMILES) | MIC [1] | inhibition of growth at 0.1 µM (MCF7 [2]) | inhibition of growth at 100 µM (MCF7 [3]) | inhibition of growth at 1 µM (MCF7 [4]) | GI50 (MCF7 [5]) | inhibition of growth at 10 µM (MCF7 [6]) |
| --- | --- | --- | --- | --- | --- | --- |
| CCOC(=O)C1=C(C)NC(=S)NC1c1cn(-c2ccccc2)nc1-c1ccc(Cl)cc1 (stereo unspecified) | 0.125 mg/L (≈ 0.276 µM) | 4.1% | 99.2% | 12% | 33.2 µM | 70.6% |
| CCOC(=O)C1=C(C)NC(=O)NC1c1cn(-c2ccccc2)nc1-c1ccc(Cl)cc1 (stereo unspecified) | 0.25 mg/L (≈ 0.572 µM) |  | 70.3% |  | 68.8 µM | 17.1% |
| CCOC(=O)C1=C(C)NC(=O)NC1c1cn(-c2ccccc2)nc1-c1ccccc1 (stereo unspecified) | 16 mg/L (≈ 39.8 µM) |  | 86% |  | 60.8 µM | < 10% |
| CCOC(=O)C1=C(C)NC(=S)NC1c1cn(-c2ccccc2)nc1-c1ccccc1 (stereo unspecified) | 32 mg/L (≈ 76.5 µM) |  | -12% |  | 42 µM | 30.4% |
| CC1=C(C(=O)Nc2ccccc2)C(c2cn(-c3ccccc3)nc2-c2ccccc2)NC(=O)N1 (stereo unspecified) | 32 mg/L (≈ 71.2 µM) |  | 63.2% |  | 80.6 µM | < 10% |
| CC1=C(C(=O)Nc2ccccc2)C(c2cn(-c3ccccc3)nc2-c2ccccc2)NC(=S)N1 (stereo unspecified) | 32 mg/L (≈ 68.7 µM) |  | 57.4% |  | 88.2 µM | < 10% |
| CC1=C(C(=O)Nc2ccc(C)cc2)C(c2cn(-c3ccccc3)nc2-c2ccccc2)NC(=O)N1 (stereo unspecified) | 32 mg/L (≈ 69 µM) |  | 68.6% |  | 71.7 µM | 11.9% |
| CC1=C(C(=O)Nc2ccc(C)cc2)C(c2cn(-c3ccccc3)nc2-c2ccccc2)NC(=S)N1 (stereo unspecified) | 16 mg/L (≈ 33.4 µM) |  | 84.3% |  | 56.1 µM | 19.7% |
| COc1ccc(NC(=O)C2=C(C)NC(=S)NC2c2cn(-c3ccccc3)nc2-c2ccccc2)cc1 (stereo unspecified) | 8 mg/L (≈ 16.1 µM) |  | 63.9% |  | 77.3 µM | < 10% |
| CC1=C(C(=O)Nc2ccc(Cl)cc2)C(c2cn(-c3ccccc3)nc2-c2ccccc2)NC(=S)N1 (stereo unspecified) | 8 mg/L (≈ 16 µM) |  | -12.8% |  | 34.7 µM | 48.6% |
| CC1=C(C(=O)Nc2ccccc2Cl)C(c2cn(-c3ccccc3)nc2-c2ccccc2)NC(=O)N1 (stereo unspecified) | 32 mg/L (≈ 66.1 µM) |  | 72.2% |  | 66.6 µM | 13.9% |
| CC1=C(C(=O)Nc2ccccc2Cl)C(c2cn(-c3ccccc3)nc2-c2ccccc2)NC(=S)N1 (stereo unspecified) | 16 mg/L (≈ 32 µM) |  | 68.5% |  | 68.8 µM | 16.5% |
| CC1=C(C(=O)Nc2ccc([N+](=O)[O-])cc2)C(c2cn(-c3ccccc3)nc2-c2ccccc2)NC(=O)N1 (stereo unspecified) | 16 mg/L (≈ 32.4 µM) |  | -17.7% |  | 35.5 µM | 27.3% |
| CC1=C(C(=O)Nc2ccc([N+](=O)[O-])cc2)C(c2cn(-c3ccccc3)nc2-c2ccccc2)NC(=S)N1 (stereo unspecified) | 32 mg/L (≈ 62.7 µM) |  | 99.3% |  | 41.4 µM | 48.4% |
| CC1=C(C(=O)Nc2ccccc2)C(c2cn(-c3ccccc3)nc2-c2ccc(Cl)cc2)NC(=O)N1 (stereo unspecified) | 2 mg/L (≈ 4.13 µM) |  | 71.7% |  | 65.5 µM | 19.6% |
| CC1=C(C(=O)Nc2ccccc2)C(c2cn(-c3ccccc3)nc2-c2ccc(Cl)cc2)NC(=S)N1 (stereo unspecified) | 32 mg/L (≈ 64 µM) |  | 74.7% |  | 61.5 µM | 24.2% |
| CC1=C(C(=O)Nc2ccc(C)cc2)C(c2cn(-c3ccccc3)nc2-c2ccc(Cl)cc2)NC(=O)N1 (stereo unspecified) | 32 mg/L (≈ 64.3 µM) |  | 70.4% |  | 69.7 µM | 13.6% |
| CC1=C(C(=O)Nc2ccc(C)cc2)C(c2cn(-c3ccccc3)nc2-c2ccc(Cl)cc2)NC(=S)N1 (stereo unspecified) | 2 mg/L (≈ 3.89 µM) |  | 84.9% |  | 43.5 µM | 63.7% |
| COc1ccc(NC(=O)C2=C(C)NC(=O)NC2c2cn(-c3ccccc3)nc2-c2ccc(Cl)cc2)cc1 (stereo unspecified) | 1 mg/L (≈ 1.95 µM) |  | 72.1% |  | 69.7 µM | < 10% |
| COc1ccc(NC(=O)C2=C(C)NC(=S)NC2c2cn(-c3ccccc3)nc2-c2ccc(Cl)cc2)cc1 (stereo unspecified) | 16 mg/L (≈ 30.2 µM) |  | 72% |  | 70 µM | < 10% |
| CC1=C(C(=O)Nc2ccc(Cl)cc2)C(c2cn(-c3ccccc3)nc2-c2ccc(Cl)cc2)NC(=O)N1 (stereo unspecified) | 32 mg/L (≈ 61.7 µM) |  | 88.7% |  | 56.9 µM | < 10% |

— ChEMBL document CHEMBL2016524, “Synthesis and in vitro anticancer and antitubercular activity of diarylpyrazole ligated dihydropyrimidines possessing lipophilic carbamoyl group” (2012)
